According to ChEMBL document CHEMBL1129435, “Acyclic nucleotide analogs derived from 8-azapurines: synthesis and antiviral activity” (J Med Chem, 1996):
≈ marks a conversion by molar mass, not a printed value.

Experiments:
[1] = system: Moloney murine sarcoma virus; experiment: Compound was tested for anti-retroviral activity against moloney murine sarcoma virus (MSV) in murine C3H/3T3 embryo fibroblast cell culture; assay type: functional, organism-based
Outline: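 C3H/3T3 fibroblasts were seeded at 5 × 10⁵ cells/mL. After 24 h they were infected with 80 focus-forming units of MSV for 90-120 min at 37 °C; the virus came from tumours induced by intramuscular inoculation of 3-day-old NMRI mice. The medium was then replaced with fresh medium containing various compound concentrations. Transformation was scored microscopically after 6 days.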

[2] = system: Human immunodeficiency virus 1; experiment: Inhibition of human immunodeficiency virus-1 (HIV-1) induced cytopathicity in CEM cells; assay type: functional, organism-based; conditions: Human immunodeficiency virus 1, CCRF-CEM
Outline: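 CEM cells (~3 × 10⁵ cells/mL) were infected with HIV-1(IIIB) at 100 CCID50 per µL. Infected cells were plated with compound dilutions and incubated 4 days at 37 °C. Giant cell formation was then examined microscopically.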

[3] = system: Human immunodeficiency virus 2; experiment: Inhibition of human immunodeficiency virus-2 (HIV-2) induced cytopathicity in CEM cells; assay type: functional, organism-based; conditions: Human immunodeficiency virus 2, CCRF-CEM
[4] = Antiviral activity against herpes simplex virus-1 KOS in E6SM cell culture; assay type: functional, cell-based; conditions: Human alphaherpesvirus 1, E6SM
Outline: (§1)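 Confluent cell monolayers in microtiter trays were inoculated with 100 CCID50 of virus. After 1 h adsorption the residual virus was removed. Cells were then incubated with serial compound concentrations (400, 200, 100, ... µg/mL). Cytopathicity was scored once it was complete in untreated infected controls. The value is the 50% inhibitory concentration, or the concentration reducing plaque formation by 50%, in µg/mL.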

Human alphaherpesvirus 1 = experiment: Antiviral activity against thymidine kinase deficient herpes simplex virus-1 HSV-1 TK- B2006 strain in E6SM cell culture; assay type: functional, organism-based; conditions: Human alphaherpesvirus 1, E6SM; outline: as §1
[5] = Antiviral activity against thymidine kinase deficient herpes simplex virus-1 HSV-1 TK- VMW-1837 strain in E6SM cell culture; assay type: functional, cell-based; conditions: Human alphaherpesvirus 1, E6SM; outline: as §1
Vaccinia virus = experiment: Antiviral activity against vaccinia virus (VV) in E6SM cell culture; assay type: functional, organism-based; conditions: Orthopoxvirus vaccinia
Human alphaherpesvirus 3 [6] = experiment: Antiviral activity in TK+ varicella zoster virus (VZV) YS strain in HEL cell culture; assay type: functional, organism-based; conditions: Human alphaherpesvirus 3, HEL
Human betaherpesvirus 5 = experiment: Antiviral activity against cytomegalovirus (CMV) AD169 strain in HEL cell culture; assay type: functional, organism-based; conditions: Human betaherpesvirus 5, HEL; outline: as §1
Cytomegalovirus = experiment: Antiviral activity against cytomegalovirus (CMV) Davis strain in HEL cell culture; assay type: functional, organism-based; conditions: Human betaherpesvirus 5, HEL; outline: as §1
Human alphaherpesvirus 3 [7] = experiment: Antiviral activity in TK+ varicella zoster virus (VZV) 07/1 strain in HEL cell culture; assay type: functional, organism-based; conditions: Human alphaherpesvirus 3, HEL
Human alphaherpesvirus 3 [8] = experiment: Antiviral activity in TK+ varicella zoster virus (VZV) OKA strain in HEL cell culture; assay type: functional, organism-based; conditions: Human alphaherpesvirus 3, HEL
Human alphaherpesvirus 2 = experiment: Antiviral activity in herpes simple virus-2 (HSV-2) Lyons strain in E6SM cell culture; assay type: functional, organism-based; conditions: Human alphaherpesvirus 2, E6SM; outline: as §1
[9] = system: Human immunodeficiency virus 1; experiment: Inhibition of human immunodeficiency virus-1 (HIV-1) induced cytopathicity in human MT-4 cells; assay type: functional, organism-based; conditions: Human immunodeficiency virus 1, MT4
Outline: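 MT-4 cells (~4 × 10⁵ cells/mL) were infected with HIV-1(IIIB) at 100 CCID50 per µL. Infected cells were seeded into wells containing compound dilutions and incubated 5 days at 37 °C. Viable cells were then counted by trypan blue exclusion in a blood cell counting chamber.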

Compound | IC50 [1] [µg/mL] | IC50 [2] [µg/mL] | IC50 [3] [µg/mL] | IC50 [4] [µg/mL] | IC50 (Human alphaherpesvirus 1) [µg/mL] | IC50 [5] [µg/mL] | IC50 (Vaccinia virus) [µg/mL] | IC50 (Human alphaherpesvirus 3 [6]) [µg/mL] | IC50 (Human betaherpesvirus 5) [µg/mL] | IC50 (Cytomegalovirus) [µg/mL] | IC50 (Human alphaherpesvirus 3 [7]) [µg/mL] | IC50 (Human alphaherpesvirus 3 [8]) [µg/mL] | IC50 (Human alphaherpesvirus 2) [µg/mL] | IC50 [9] [µg/mL]
Nc1nc(N)c2nnn(C[C@@H](CF)OCP(=O)(O)O)c2n1 | 14.9 (≈ 46.4 µM) | 50 (≈ 156 µM) | 50 (≈ 156 µM) | > 400 | > 400 | > 400 | > 400 | > 50 | > 50 | > 50 | > 50 | > 50 |  | 
Nc1nc(O)c2nnn(CCOCP(=O)(O)O)c2n1 | 0.32 (≈ 1.1 µM) | 2 (≈ 6.89 µM) | 2 (≈ 6.89 µM) | 2 (≈ 6.89 µM) | 7 (≈ 24.1 µM) | 2 (≈ 6.89 µM) | 0.7 (≈ 2.41 µM) | 0.04 (≈ 0.138 µM) | 2.3 (≈ 7.93 µM) | 2.3 (≈ 7.93 µM) | 0.1 (≈ 0.345 µM) | 0.4 (≈ 1.38 µM) | 2 (≈ 6.89 µM) | 2 (≈ 6.89 µM)
Nc1nc(N)c2nnn(C[C@H](O)CO)c2n1 | > 40 | > 100 | > 100 | > 100 |  |  |  | > 50 | > 50 |  | > 50 | > 50 |  | 
Nc1ncnc2nn(C[C@H](O)CO)nc12 | > 100 | > 100 | > 100 | > 200 |  |  |  |  | > 100 |  |  | > 40 |  | 
Nc1nc(O)c2nn(CCOCP(=O)(O)O)nc2n1 | > 40 | > 100 | > 100 | > 400 | > 400 | > 300 | 150 (≈ 517 µM) | 40 (≈ 138 µM) | > 100 | > 40 | > 40 | 40 (≈ 138 µM) | > 300 | > 100
CC(C)OP(=O)(CO[C@H](CO)Cn1nc2ncnc(N)c2n1)OC(C)C |  |  |  | > 400 | > 400 | > 400 | > 400 | > 50 | > 50 | > 50 |  | > 50 | > 400 | 
Nc1ncnc2nn(C[C@@H](CO)OCP(=O)(O)O)nc12 | > 100 |  |  | > 400 | 150 (≈ 493 µM) | > 400 | > 400 | > 100 | > 200 | > 200 | > 100 | > 100 | > 400 | > 100
Nc1ncnc2c1nnn2CCOCP(=O)(O)O | 12.1 (≈ 44.1 µM) |  |  | > 200 | > 200 | > 200 | > 400 | > 100 | > 100 | > 100 | > 100 | > 100 | > 200 | > 100
C[C@H](Cn1nnc2c(N)nc(N)nc21)OCP(=O)(O)O | 1.58 (≈ 5.21 µM) | 30 (≈ 98.9 µM) | 40 (≈ 132 µM) | 300 (≈ 989 µM) | 300 (≈ 989 µM) | 300 (≈ 989 µM) | > 400 | > 50 | > 50 | > 50 | > 50 | > 50 | 300 (≈ 989 µM) | 44.4 (≈ 146 µM)
Nc1nc(N)c2nn(C[C@@H](CF)OCP(=O)(O)O)nc2n1 | > 200 | > 100 | > 100 | > 400 | > 400 | > 400 | > 400 | > 50 | > 50 | > 50 | > 50 | > 50 |  | 
C[C@H](Cn1nc2nc(N)nc(N)c2n1)OCP(=O)(O)O | 28.4 (≈ 93.7 µM) | > 100 | > 100 | > 100 | 200 (≈ 660 µM) | > 200 | > 100 | > 50 | > 50 | > 50 | > 50 | > 50 | > 200 | > 100
C[C@H](Cn1nc2ncnc(N)c2n1)OCP(=O)(O)O | 2.9 (≈ 10.1 µM) | > 100 | > 100 | 150 (≈ 520 µM) | 150 (≈ 520 µM) | 100 (≈ 347 µM) | > 400 | 5 (≈ 17.3 µM) | > 40 | > 40 | 5 (≈ 17.3 µM) | 10 (≈ 34.7 µM) | 100 (≈ 347 µM) | > 100
